Measurements taken from ChEMBL document CHEMBL1153287, “First small molecular inhibitors of T. brucei dolicholphosphate mannose synthase (DPMS), a validated drug target in African sleeping sickness” (Bioorg Med Chem Lett, 2009).
The source made the active and inactive calls. The calls are words filed in the database; no cut-off is given here.

What was measured:
Trypanosoma brucei [1] = assay: Inhibition of Trypanosoma brucei DPMS expressed in Escherichia coli assessed as residual enzyme activity at 1 mM relative to untreated control
Summary of the method: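 Recombinant full-length membrane-bound T. brucei DPMS in E. coli membranes (70 ng/ml total protein). Buffer: 50 mM Na–Hepes pH 7.4, 25 mM KCl, 5 mM MgCl2, 5 mM MnCl2, 0.1% n-octyl-glucopyranoside. Substrates: dehydrofarnesol-phosphate and GDP-[3H]Man. Inhibitor at 1 mM; 10 min at 30 °C. Lipids extracted in CHCl3:MeOH, butanol phase counted. Activity relative to a no-inhibitor control.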

Trypanosoma brucei [2] = assay: Antitrypanosomal activity against Trypanosoma brucei 427; type: functional; details: read-out: ED50 (the source's name)
Summary of the method: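 Bloodstream-form T. brucei strain 427 in culture; viability read by Alamar Blue; ED50 in μM; each experiment run at least in duplicate.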

[3] = Cytotoxicity against human HeLa cells by alamar blue assay; type: cell-based; details: read-out: ED50 (the source's name)
Summary of the method: (§1)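 HeLa cells treated at 0.1 and 1.0 mM final; viability by Alamar Blue; inhibition expressed relative to a DMSO-only control.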

Trypanosoma brucei [4] = assay: Inhibition of Trypanosoma brucei 117 DPMS-mediated glycosylphosphatidylinositol anchor biosynthesis assessed as reduction of dolicholphosphate-mannose formation
Summary of the method: (§2)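 Cell-free GPI synthesis using bloodstream T. brucei variant 117 membranes, 1 × 10^7 cell equivalents per assay. Membranes washed in Hepes pH 7.4/KCl/MgCl2 buffer with TLCK and leupeptin. Reaction in buffer with MnCl2, tunicamycin and dithiothreitol. Labelled with GDP-[3H]Man plus 1 mM UDP-GlcNAc. Inhibitor in DMSO, 1 mM final.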

Trypanosoma brucei [5] = assay: Inhibition of glycosylphosphatidylinositol anchor biosynthesis in Trypanosoma brucei 117 cell-free system assessed as reduction of Manalpha1-4GlcNH2-PI formation; type: functional; summary of the method: as §2
Trypanosoma brucei [6] = assay: Inhibition of glycosylphosphatidylinositol anchor biosynthesis in Trypanosoma brucei 117 cell-free system assessed as reduction of Manalpha1-6Manalpha1-4GlcNH2-PI formation formation; type: functional; summary of the method: as §2
Trypanosoma brucei [7] = assay: Inhibition of glycosylphosphatidylinositol anchor biosynthesis in Trypanosoma brucei 117 cell-free system assessed as reduction of Manalpha1-2Manalpha1-6Manalpha1-4GlcNH2-PI formation; type: functional; summary of the method: as §2
Trypanosoma brucei [8] = assay: Inhibition of glycosylphosphatidylinositol anchor biosynthesis in Trypanosoma brucei 117 cell-free system assessed as reduction of Manalpha1-2Manalpha1-6Manalpha1-4GlcNH2-(acyl)PI formation; type: functional; summary of the method: as §2
Trypanosoma brucei [9] = assay: Inhibition of glycosylphosphatidylinositol anchor biosynthesis in Trypanosoma brucei 117 cell-free system assessed as reduction of ethanolamine-P-Manalpha1-2Manalpha1-6Manalpha1-4GlcNH2-PI formation; type: functional; summary of the method: as §2
[10] = Cytotoxicity against human HeLa cells assessed as growth inhibition at 1 mM by alamar blue assay; type: cell-based; summary of the method: as §1

SMILES	Activity (Trypanosoma brucei [1])	EC50 (Trypanosoma brucei [2])	CC50 [3]	inhibition (Trypanosoma brucei [4])	inhibition (Trypanosoma brucei [5])	inhibition (Trypanosoma brucei [6])	inhibition (Trypanosoma brucei [7])	inhibition (Trypanosoma brucei [8])	inhibition (Trypanosoma brucei [9])	inhibition at 1000 µM [10]
O=C(O)CN1C(=O)/C(=C/c2ccccc2O)SC1=S	23%	107 µM	> 1000 µM	inactive	Active	Active	Active	Active	Active	
O=C(O)CN1C(=O)/C(=C/c2ccc(Cl)cc2)SC1=S	86%	398 µM								
O=C(O)CN1C(=O)/C(=C/c2ccc(OCc3ccccc3)c(OCc3ccccc3)c2)SC1=S	20%	492 µM	> 1000 µM	Active	Active	Active	Active	Active	Active	
O=C(O)CN1C(=O)/C(=C/c2cccc(O)c2)SC1=S	90%	345 µM								
N#Cc1ccc(/C=C2\SC(=S)N(CC(=O)O)C2=O)cc1	73%	244 µM								
O=C(O)CN1C(=O)/C(=C/c2ccccc2)SC1=S	42%	232 µM	> 1000 µM							
C#Cc1ccc(/C=C2\SC(=S)N(CC(=O)O)C2=O)cc1	94%	> 1000 µM								20%
O=C(O)CN1C(=O)/C(=C/c2ccc(O)cc2)SC1=S	70%	427 µM	> 1000 µM	Active	Active	Active	Active	Active	Active	
O=C(O)CN1C(=O)/C(=C/c2cccc(OCc3ccccc3)c2)SC1=S	23%	96 µM	> 1000 µM							
O=C(O)CN1C(=O)/C(=C/c2ccc(OCc3ccccc3)cc2)SC1=S	10%	338 µM	> 1000 µM	inactive	Active	Active	Active	Active	Active	20%
